# Source: article PMC2711440 (Nature, 2009)
# What was measured:
# Assay type in all cases: cell-based
# [1] = molecular target: NR1wt/NR2B-(2A NTD) receptors; assay: Zinc sensitivity
# In short: (§1)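 Two-electrode voltage clamp was run at −60 mV at room temperature on oocytes nuclear-injected with NR1 and NR2 cDNAs (10 ng/µl, 1:1). […] Free zinc was buffered with tricine 10 mM (1 nM–1 µM) or ADA 1 mM (0.1–100 nM), and "0" zinc contained 10 µM DTPA. Dose-response curves gave IC50 and maximal inhibition.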
# NR1wt/NR2Bwt receptors = NR1wt/NR2Bwt receptors (Homo sapiens, UniProt Q05586+Q13224); assay: Zinc sensitivity
# NR1wt/NR2Bwt receptors, sequence (Q13224 27-1484, other chains not shown): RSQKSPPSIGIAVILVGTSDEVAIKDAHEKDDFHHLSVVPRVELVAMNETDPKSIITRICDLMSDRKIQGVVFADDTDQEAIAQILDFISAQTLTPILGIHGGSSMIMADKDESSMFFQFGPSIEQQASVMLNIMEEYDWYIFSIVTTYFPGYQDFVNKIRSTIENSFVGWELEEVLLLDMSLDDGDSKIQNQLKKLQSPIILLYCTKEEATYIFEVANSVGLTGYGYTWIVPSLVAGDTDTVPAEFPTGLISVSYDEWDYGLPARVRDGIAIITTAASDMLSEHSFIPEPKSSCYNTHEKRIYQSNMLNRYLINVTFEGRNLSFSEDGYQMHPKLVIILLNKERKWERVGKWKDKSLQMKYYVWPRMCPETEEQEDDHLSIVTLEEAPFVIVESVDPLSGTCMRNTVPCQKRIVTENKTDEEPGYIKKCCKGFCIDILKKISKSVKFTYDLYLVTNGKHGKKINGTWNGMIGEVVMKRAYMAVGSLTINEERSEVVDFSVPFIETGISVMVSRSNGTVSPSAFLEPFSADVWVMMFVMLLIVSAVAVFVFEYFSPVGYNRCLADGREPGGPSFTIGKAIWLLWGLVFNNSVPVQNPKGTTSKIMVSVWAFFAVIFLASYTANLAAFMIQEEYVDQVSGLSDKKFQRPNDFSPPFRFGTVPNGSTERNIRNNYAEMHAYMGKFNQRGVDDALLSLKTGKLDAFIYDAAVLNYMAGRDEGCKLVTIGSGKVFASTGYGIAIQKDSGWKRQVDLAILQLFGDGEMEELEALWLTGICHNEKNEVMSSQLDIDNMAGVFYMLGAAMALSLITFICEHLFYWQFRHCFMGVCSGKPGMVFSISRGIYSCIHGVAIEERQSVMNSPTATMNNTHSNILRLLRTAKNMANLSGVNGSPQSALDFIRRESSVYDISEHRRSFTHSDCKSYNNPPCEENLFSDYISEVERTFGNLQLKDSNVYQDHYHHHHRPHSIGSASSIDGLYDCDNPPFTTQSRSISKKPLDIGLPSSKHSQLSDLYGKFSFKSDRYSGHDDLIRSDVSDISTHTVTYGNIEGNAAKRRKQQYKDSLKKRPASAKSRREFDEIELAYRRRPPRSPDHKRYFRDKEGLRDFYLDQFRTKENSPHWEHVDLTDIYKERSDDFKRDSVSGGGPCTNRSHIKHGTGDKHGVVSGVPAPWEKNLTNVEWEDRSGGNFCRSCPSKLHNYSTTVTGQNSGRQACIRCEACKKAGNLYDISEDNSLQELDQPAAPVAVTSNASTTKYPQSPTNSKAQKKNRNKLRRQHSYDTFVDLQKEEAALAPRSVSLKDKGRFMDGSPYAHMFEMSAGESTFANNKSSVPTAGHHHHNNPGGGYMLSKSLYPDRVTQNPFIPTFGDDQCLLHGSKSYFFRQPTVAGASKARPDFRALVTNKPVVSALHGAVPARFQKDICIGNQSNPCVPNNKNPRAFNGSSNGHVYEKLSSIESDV
# In short: as §1
# NR1wt/NR2Dwt receptors [2] = molecular target: T1, NR1wt/NR2Dwt receptors (Rattus norvegicus, UniProt P35439+Q62645); assay: Zinc sensitivity
# T1 sequence (Q62645 28-1323, other chains not shown): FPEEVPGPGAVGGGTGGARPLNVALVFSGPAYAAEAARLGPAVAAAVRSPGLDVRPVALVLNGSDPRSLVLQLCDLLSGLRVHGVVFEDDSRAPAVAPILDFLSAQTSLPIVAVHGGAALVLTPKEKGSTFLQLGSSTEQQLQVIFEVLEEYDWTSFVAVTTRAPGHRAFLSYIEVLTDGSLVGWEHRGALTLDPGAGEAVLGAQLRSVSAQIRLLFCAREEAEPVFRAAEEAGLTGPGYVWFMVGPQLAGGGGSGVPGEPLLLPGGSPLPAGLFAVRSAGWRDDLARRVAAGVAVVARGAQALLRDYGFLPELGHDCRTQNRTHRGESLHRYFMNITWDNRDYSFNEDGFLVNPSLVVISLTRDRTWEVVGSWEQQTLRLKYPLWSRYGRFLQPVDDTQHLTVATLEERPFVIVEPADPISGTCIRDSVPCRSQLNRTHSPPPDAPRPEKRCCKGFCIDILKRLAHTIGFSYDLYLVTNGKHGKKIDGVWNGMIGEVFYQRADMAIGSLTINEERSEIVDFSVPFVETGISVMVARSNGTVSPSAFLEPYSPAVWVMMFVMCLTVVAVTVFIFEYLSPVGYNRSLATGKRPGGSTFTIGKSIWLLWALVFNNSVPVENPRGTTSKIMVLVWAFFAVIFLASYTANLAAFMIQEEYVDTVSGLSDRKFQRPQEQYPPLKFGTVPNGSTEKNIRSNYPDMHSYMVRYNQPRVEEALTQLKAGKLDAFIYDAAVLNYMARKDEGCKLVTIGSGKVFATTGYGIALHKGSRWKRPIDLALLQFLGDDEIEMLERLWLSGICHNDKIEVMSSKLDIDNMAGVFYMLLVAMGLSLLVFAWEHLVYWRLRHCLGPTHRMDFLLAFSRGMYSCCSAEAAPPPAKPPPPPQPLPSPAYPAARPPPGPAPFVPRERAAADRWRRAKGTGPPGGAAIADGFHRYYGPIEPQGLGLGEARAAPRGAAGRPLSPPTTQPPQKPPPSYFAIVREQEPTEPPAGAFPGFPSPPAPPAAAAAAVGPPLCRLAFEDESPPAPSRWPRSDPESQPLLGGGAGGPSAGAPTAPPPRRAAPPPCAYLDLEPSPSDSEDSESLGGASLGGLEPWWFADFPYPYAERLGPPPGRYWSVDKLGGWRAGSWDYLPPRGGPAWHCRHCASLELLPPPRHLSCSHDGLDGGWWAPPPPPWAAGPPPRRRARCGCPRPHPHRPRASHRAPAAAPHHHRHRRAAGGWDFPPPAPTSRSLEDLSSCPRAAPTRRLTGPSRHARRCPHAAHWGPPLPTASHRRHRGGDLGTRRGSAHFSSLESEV
# In short: as §1
# NR1wt/NR2Awt receptors = NR1wt/NR2Awt receptors (Homo sapiens, UniProt Q05586+Q12879); assay: Zinc sensitivity
# NR1wt/NR2Awt receptors, sequence (Q12879 23-1464, other chains not shown): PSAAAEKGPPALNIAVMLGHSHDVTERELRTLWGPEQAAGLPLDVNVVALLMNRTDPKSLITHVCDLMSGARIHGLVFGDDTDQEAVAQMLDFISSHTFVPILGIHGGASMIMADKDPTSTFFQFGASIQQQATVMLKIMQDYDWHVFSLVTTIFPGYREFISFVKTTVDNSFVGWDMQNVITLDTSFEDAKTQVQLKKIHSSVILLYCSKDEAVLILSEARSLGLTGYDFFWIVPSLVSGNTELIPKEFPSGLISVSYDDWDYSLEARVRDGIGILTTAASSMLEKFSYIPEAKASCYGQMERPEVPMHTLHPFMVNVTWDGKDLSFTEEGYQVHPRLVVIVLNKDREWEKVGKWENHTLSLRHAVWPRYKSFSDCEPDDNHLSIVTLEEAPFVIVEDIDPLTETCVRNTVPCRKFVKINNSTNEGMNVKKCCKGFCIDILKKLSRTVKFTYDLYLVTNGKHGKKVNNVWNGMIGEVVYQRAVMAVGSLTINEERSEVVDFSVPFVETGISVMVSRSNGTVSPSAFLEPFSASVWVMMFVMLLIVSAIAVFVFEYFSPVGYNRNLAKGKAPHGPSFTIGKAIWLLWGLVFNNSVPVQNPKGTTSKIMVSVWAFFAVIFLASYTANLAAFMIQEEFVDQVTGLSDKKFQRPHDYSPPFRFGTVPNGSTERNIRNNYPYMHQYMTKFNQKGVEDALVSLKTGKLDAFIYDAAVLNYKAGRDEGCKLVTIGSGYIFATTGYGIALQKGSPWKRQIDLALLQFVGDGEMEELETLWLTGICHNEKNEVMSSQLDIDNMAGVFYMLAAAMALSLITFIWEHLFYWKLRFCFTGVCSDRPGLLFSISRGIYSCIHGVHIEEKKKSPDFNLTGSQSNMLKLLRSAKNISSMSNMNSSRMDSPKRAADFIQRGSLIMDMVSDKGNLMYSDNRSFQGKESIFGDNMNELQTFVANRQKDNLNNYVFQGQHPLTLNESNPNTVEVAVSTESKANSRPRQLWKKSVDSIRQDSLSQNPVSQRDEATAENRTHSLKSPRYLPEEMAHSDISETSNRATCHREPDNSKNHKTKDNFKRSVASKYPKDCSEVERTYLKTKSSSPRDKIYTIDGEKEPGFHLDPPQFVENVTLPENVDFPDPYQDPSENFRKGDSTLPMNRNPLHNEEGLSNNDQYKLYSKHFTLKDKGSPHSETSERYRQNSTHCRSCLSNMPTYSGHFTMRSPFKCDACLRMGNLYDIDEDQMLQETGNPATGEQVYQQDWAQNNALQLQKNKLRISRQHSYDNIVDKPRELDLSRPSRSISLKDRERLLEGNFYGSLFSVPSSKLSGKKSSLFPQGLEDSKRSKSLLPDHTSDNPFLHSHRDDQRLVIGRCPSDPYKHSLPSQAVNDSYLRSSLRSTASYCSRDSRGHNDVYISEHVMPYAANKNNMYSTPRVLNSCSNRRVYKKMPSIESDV
# In short: as §1
# [3] = test system: receptors incorporating NR1wt and NR2Awt, NR2Bwt, NR2Dwt, NR2B-(2A NTD), NR2B-(2A NTD+L) or NR2D-(2A NTD+L); assay: Zinc sensitivity; conditions: zinc dose-response, all constructs of Fig. 3a
# In short: as §1
# [4] = molecular target: NR1wt/NR2B-(2A NTD+L) receptors; assay: Zinc sensitivity
# In short: as §1
# [5] = molecular target: NR1wt/NR2D-(2A NTD+L) receptors; assay: Zinc sensitivity
# In short: as §1
# NR1wt/NR2Dwt receptors [6] = molecular target: T1, NR1wt/NR2Dwt receptors; assay: Kinetics of inhibition by MK-801, oocyte voltage-clamp; conditions: trace of Fig. 1f
# [7] = test system: NR1wt/NR2D-(2A NTD+L) receptors; assay: as above; conditions: trace of Fig. 1f
# [8] = test system: NR1wt/NR2A-(2D NTD+L) receptors; assay: as above; conditions: NR2A-(2D NTD+L) vs NR2Awt
# [9] = test system: NR1wt/NR2D-ΔNTD receptors; assay: as above; conditions: trace of Fig. 1f
# NR1-A652C/NR2D receptors = NR1-A652C/NR2D receptors (Homo sapiens, UniProt O15399+Q05586, A652C); assay: MTSEA-induced potentiation of currents; conditions: NR2D-containing receptors (NR1-A652C)
# [10] = test system: NR1-A652C/NR2A-(2D NTD+L) receptors; assay: MTSEA-induced potentiation of currents; conditions: NR2A-(2D NTD+L) vs NR2Awt
# [11] = test system: NR1-A652C/NR2D-ΔNTD receptors; assay: MTSEA-induced potentiation of currents; conditions: NR2D-ΔNTD vs NR2D
smiles,measurement,setting,value
"[Zn+2] [Zinc, zinc]",IC50,[1],0.2 nM
same,Inhibmax,[1],83%
same,IC50,NR1wt/NR2Bwt receptors,720 nM
same,Inhibmax,NR1wt/NR2Bwt receptors,98%
same,IC50,NR1wt/NR2Dwt receptors [2],7800 nM
same,Inhibmax,NR1wt/NR2Dwt receptors [2],100%
same,IC50,NR1wt/NR2Awt receptors,7.5 nM
same,Inhibmax,NR1wt/NR2Awt receptors,81%
same,nH,[3],0.9–1.2
same,IC50,[4],5.4 nM
same,Inhibmax,[4],86%
same,IC50,[5],1.5 nM
same,Inhibmax,[5],90%
C[C@]12N[C@H](Cc3ccccc31)c1ccccc12 [MK-801],τon of inhibition by MK-801,NR1wt/NR2Dwt receptors [6],32 s
same,τon of inhibition by MK-801,[7],1.6 s
same,MK-801 inhibition slower than at NR2Awt-containing receptors,[8],15 fold
same,τon of inhibition by MK-801,[9],5.7 s
"Br.CS(=O)(=O)SCCN [MTSEA, 2-aminoethylmethanethiosulfonatehydrobromide]",MTSEA-induced potentiation,NR1-A652C/NR2D receptors,~ 300 fold
same,Higher MTSEA-potentiation than NR2Awt-containing receptors,[10],17 fold
same,Decrease in MTSEA potentiation on deleting the NR2D-NTD,[11],4 fold
